# Yeast superoxide: caloric restriction mimetics inhibiting age-related superoxide in yeast; S. cerevisiae aged cells, superoxide DHE fluorescence; hits give low values; superoxide response (% of plate mean), % at 10 µM; actives 0.18% (n = 330,000); AID 2690;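 active = superoxide response under a set limit, about three screen SD below normal, cut at about 65% in these data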;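 also: yeast aged for seven days with compound at 30 °C before DHE staining; 100% = average MFI of all compound-treated wells on the plate with controls excluded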
# S1P3 antag-1: S1P3 (human) receptor antagonism. AID 485. Q99500. inhibition, % at 4.98 µM. actives 0.27% (n = 170,000). CHO S1P3 NFAT-BLA reporter, FRET fluorescence, antagonist mode;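 active = inhibition above the plate cutoff, the mean inhibition of test wells on that plate plus 3 SD, cut at about 28% in these data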;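 also: cells challenged with S1P at its EC80 of 0.8 µM; blue over green emission ratio from cleaved BLA substrate after 4 h stimulation; 0% = S1P-stimulated wells and 100% = unstimulated DMSO-only wells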
# Target sequence (Q99500 whole entry, looked up): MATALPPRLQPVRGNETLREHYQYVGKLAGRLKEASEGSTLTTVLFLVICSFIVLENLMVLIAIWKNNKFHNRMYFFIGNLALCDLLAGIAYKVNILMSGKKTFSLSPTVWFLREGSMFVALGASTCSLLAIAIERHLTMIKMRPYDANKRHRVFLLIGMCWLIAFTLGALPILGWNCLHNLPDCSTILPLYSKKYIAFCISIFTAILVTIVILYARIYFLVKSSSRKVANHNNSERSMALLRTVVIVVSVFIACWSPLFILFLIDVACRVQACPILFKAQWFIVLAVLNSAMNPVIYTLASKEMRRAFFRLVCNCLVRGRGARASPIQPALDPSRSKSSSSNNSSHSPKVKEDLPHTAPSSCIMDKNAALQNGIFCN
# T cell HTS: T cell immune modulation candidate; AID 2052; 2C CD8+ T cell-vesicle binding, flow cytometry; hits give low values; actives 0.068% (n = 330,000); response (vesicle binding), % at 7 µM;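 active = response, share of CD8 T cells binding vesicles, and their 90th percentile fluorescence all below set limits, cut at about 80% in these data, passing the limit was not always enough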;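 also: values below 100% mean blocked vesicle binding to the CD8+ T cells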
#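 material = purified 2C TCR transgenic mouse naive CD8+ T cells | controls = Unloaded micro-vesicles (low), QL9 vesicles with 0.7% DMSO (high) | detection = cytometric PE anti-B7-1 and Alexa647 anti-CD8 signals after 1% paraformaldehyde fixation | incubation = binding step 1.5 h, 37 °C, antibody labelling 20 min, ice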
# S1P3 antag-2: human S1P3 receptor antagonism, confirmation; shares compounds with S1P3 antag-1; AID 1429; inhibition, % at 4.98 µM; CHO S1P3 NFAT-BLA reporter, FRET, antagonist mode; actives 30% (n = 240);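 active = inhibition above the hit threshold that was computed for the earlier primary screen, cut at about 30% in these data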;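 also: 0% = S1P-stimulated wells and 100% = unstimulated DMSO-only wells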
# Starred values were filed as active, the others as inactive; i = inactive; nt = no result shown. The list is not random: actives were taken first. Their share in the collection is about 0.41%.
SMILES,Yeast superoxide,S1P3 antag-1,T cell HTS,S1P3 antag-2
Cc1[nH]c2ccccc2c1/C=N/Nc1ccc([N+](=O)[O-])cc1,84,40*,514,28
O=S(=O)(Cc1ccccc1)NCc1ccccn1,102,103*,142,nt
C/C(=N/Nc1ccc([N+](=O)[O-])cc1)c1ccc(C)cc1C,102,33*,157,22
CC(C(=O)Nc1cccc(Br)c1)c1ccc([N+](=O)[O-])cc1 (stereo not given),123,30*,167,21
O=C(N/N=C/c1ccc([N+](=O)[O-])cc1)c1cc2ccccc2o1,108,-8,677,nt
Cc1ccc(C)c(NC(=O)C2CC(=O)N(C3CCCCC3)C2)c1 (stereo not given),119,nt,233,nt
CCC(=O)c1ccc(OCC(=O)OCC(=O)NCCC2=CCCCC2)cc1,112,nt,274,nt
Cc1ccc(NCCC(=O)c2cccs2)cc1,102,-17,215,nt
C[C@H](NC(=O)[C@H]1N2C(=O)c3ccccc3C2SC1(C)C)C(=O)N1CCCCC1 (stereo not given in full),119,nt,i,nt
Cc1cc(=O)nc2c3ccccc3n(CC(=O)NC(C)c3ccc4c(c3)OCCO4)n12 (stereo not given),79,nt,432,nt
COc1ccccc1CN1CC(C(=O)NCc2cc(C(C)C)no2)CCC1=O (stereo not given),93,nt,400,nt
Cc1ccc(NS(=O)(=O)c2c(C)[nH]c(C)c2C(=O)N2CCCCC2)cc1Cl,112,nt,280,nt
O=C(c1ccccc1)c1ccc2c(c1)OCCOCCOCCOCCO2,92,29*,543,-14
O=C(c1cc(C(=O)N2CCOCC2)c2nc3ccccc3n2c1)c1cc(Cl)cc(Cl)c1O,92,31*,196,-18
Cc1nn(-c2ccccc2)c(Cl)c1/C=N/NC(=O)c1ccc(CNc2ccccc2)o1,122,28*,357,19
CC(OC(=O)Cc1c[nH]c2ccccc12)C(=O)c1ccccc1 (stereo not given),106,nt,230,nt
COc1cccc(OC)c1C(=O)Nc1nc2cc3c(cc2s1)OCO3,98,33*,407,-2
CN(C(=O)c1ccc(NC(=O)Cc2cccc(NC(=O)C3CCN(C(=O)c4ccccc4)CC3)c2)cc1)C1CCCC1,113,nt,53,nt
COc1ccc(S(=O)(=O)NCc2ccncc2)cc1NC(=O)c1ccc(Cl)cc1,98,nt,313,nt
COc1ccc(Cl)cc1C(=O)NNC(=O)CNC(=O)c1ccco1,87,nt,395,nt
Cc1ccc(S(=O)(=O)N2CCOC2CNC(=O)C(=O)NCc2ccc3c(c2)OCO3)cc1 (stereo not given),118,nt,182,nt
COc1ccc(C(=O)N2CCN(c3ccc(C)c(C)c3)CC2)cc1OC,101,8,100,nt
CCCn1c(N)c(N(CCOC)C(=O)COC(=O)CSc2cc(C)c3ccccc3n2)c(=O)[nH]c1=O,102,nt,212,nt
CSc1nc(-c2ccco2)nn1C(=O)c1ccccc1,99,nt,147,nt
COc1ccc(/C=C2\NC(=O)C(C=NCc3ccccc3)=C2O)cc1,96,14,404,nt
SMILES,Yeast superoxide,S1P3 antag-1,T cell HTS,S1P3 antag-2
O=C(CSC1=NNC(c2ccccn2)S1)Nc1ccc(C(F)(F)F)cc1 (stereo not given),84,16,458,nt
O=C(CCC1CCCC1)Nc1ccc([N+](=O)[O-])cn1,118,32*,270,-2
COc1ccccc1N1CCN(C(=O)c2cccc(S(=O)(=O)NCc3cccnc3)c2)CC1,105,nt,344,nt
Cc1ccc(-c2cn3nc(-c4ccccc4)c(-c4ccccc4)nc3n2)cc1,108,50*,694,9
Cc1ccc(C(=O)C2CCN(CC(=O)NC3CCCC3)CC2)cc1,104,nt,362,nt
CC(C)C(C)NC(=O)COn1nnc2ccc(S(=O)(=O)N3CCOCC3)cc21 (stereo not given),91,nt,548,nt
Cc1cc(C)n2nc(SCC(=O)N(CCC#N)c3ccc(F)cc3)nc2n1,90,nt,145,nt
O=c1cc(/C=C/c2cccs2)[nH]c2ccccc12,82,nt,313,nt
COc1cccc(/C=N/Nc2nnc(C)n2N)c1O,74,nt,410,nt
Cc1ccc(S(=O)(=O)Nc2cc(C)c(O)c(S(=O)(=O)c3ccc(C)cc3)c2)cc1,91,nt,226,nt
O=S(=O)(c1ccc(Cl)cc1)c1ccccn1,101,nt,159,nt
C/C(=N/NC(=O)c1ccccn1)c1ccco1,82,nt,299,nt
COc1ccc(Cn2nnnc2C(c2cccs2)N2CCSCC2)cc1 (stereo not given),97,25,328,nt
CCCS(=O)(=O)c1nc(S(=O)(=O)c2ccc(Cl)cc2)c(N2CCC(O)CC2)s1,117,nt,253,nt
Cc1ccc(NC(=O)CCN2CC(C)OC(C)C2)cc1 (stereo not given),99,nt,378,nt
Cc1cc(OCC(=O)Nc2ccccc2N2CCOCC2)c(C(C)C)cc1Cl,93,nt,381,nt
COc1ccc(N2CCN(C(=O)COC(=O)COc3ccc(C#N)cc3)CC2)cc1,102,nt,496,nt
CCOc1ccc(-c2nnc(SCC(=O)Nc3cc(C)on3)o2)cc1,95,33*,268,-20
CC1CCCCC1NC(=O)CCCn1c(=S)[nH]c2ccccc2c1=O (stereo not given),98,-10,192,nt
O=C(Nc1ccc(F)cc1)Nc1cc(OCC(F)(F)F)cc(OCC(F)(F)F)c1,99,35*,309,10
COC(=O)c1ccccc1S(=O)(=O)N1CCC(C(=O)NC2CCCCC2C)CC1 (stereo not given),97,nt,319,nt
Cn1cccc1C(=O)NNC(=O)c1ccccc1Br,107,nt,0.0*,nt
COc1cccc(/C=C2\SC(=O)N(CCC(=O)NNC(=O)c3ccccc3Cl)C2=O)c1,94,-10,10*,nt
Cc1cc2nc(NCCCO)n(CC(=O)c3cc(C(C)(C)C)c(O)c(C(C)(C)C)c3)c2cc1C,107,nt,236,nt
O=C(COC(=O)c1cnc(Cl)c(Cl)c1)NCCC1=CCCCC1,106,33*,251,-17
SMILES,Yeast superoxide,S1P3 antag-1,T cell HTS,S1P3 antag-2
C/C(=N/NC(=O)c1cc(-c2ccc(Cl)s2)[nH]n1)c1ccco1,113,32*,210,-18
Cn1c(-c2c(N)n(-c3ccccc3)c3nc4ccccc4nc23)nc2ccccc21,93,68*,344,45*
Cc1ccccc1NC(=O)COC(=O)CCc1c[nH]c2ccccc12,98,nt,258,nt
CCn1cnc2scc(-c3ccccc3)c2c1=O,95,19,144,nt
CCCC[C@@H]1C[C@H]1[C@@H](NC(=O)c1cccs1)c1ccc(Cl)cc1,91,48*,172,69*
O=C(CC1C(=O)NCCN1Cc1ccccn1)NCCc1ccccc1F (stereo not given),88,nt,342,nt
O=C(c1cccc(S(=O)(=O)Nc2ccc(F)cc2)c1)N1CCOCC1,102,nt,494,nt
COc1cc(/C=C(/C#N)C(=O)c2c(C)[nH]c3ccccc23)ccc1OCC#N,93,30*,170,-6
CC(C)c1ccc(/C=C/C(=O)NCCC2=CCCCC2)cc1,120,30*,290,-10
C=CCNCC(=O)N1N=C(c2ccc3ccccc3c2)CC1c1ccc(OC)cc1 (stereo not given),82,31*,405,2

# High-throughput results (PubChem)
